Compounds with a hit are over-represented: about 2% of the library has one in this group of screens.
S100A4 inh HTS: S100A4-myosin IIA interaction inhibition. inhibition, % at 10.7 µM. S100A4/TAMRA-MyoIIA peptide fluorescence polarization. P26447. 0.14% of 360,000 active. AID 652163;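 active means mean inhibition of at least 70% across replicates, with every replicate also reaching that level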
Target sequence (P26447 whole entry, looked up): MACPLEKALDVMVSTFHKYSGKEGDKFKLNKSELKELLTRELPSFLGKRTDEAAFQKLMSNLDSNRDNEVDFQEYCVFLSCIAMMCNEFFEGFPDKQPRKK
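assay system = human S100A4 monomer with TAMRA-labelled myosin IIA peptide | also added = labelled myosin peptide probe, 5 nM | incubation = 5 min between mix addition and reading | control set = DMSO and TFP controls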
CAL PDZ FP-1: inhibitors of human CAL PDZ peptide binding. purified CAL PDZ, TMR-peptide fluorescence polarization, 1 h. inhibition, % at 24.9 µM. 0.92% of 300,000 active. AID 602252;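 active means mean inhibition of at least 30% with at least half of replicates also reaching 30%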
dFosB act: activators of mouse delta FosB homodimer | P13346 | purified delta FosB, TAMRA-CDK5 oligo fluorescence polarization; percent of positive-control signal above neutral wells | activation, % at 25 µM | 0.99% of 340,000 active;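 active means mean activation above about 17%, with every replicate also reaching it, limit read from the data, passing the limit was not always enough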
Target sequence (P13346 whole entry, looked up): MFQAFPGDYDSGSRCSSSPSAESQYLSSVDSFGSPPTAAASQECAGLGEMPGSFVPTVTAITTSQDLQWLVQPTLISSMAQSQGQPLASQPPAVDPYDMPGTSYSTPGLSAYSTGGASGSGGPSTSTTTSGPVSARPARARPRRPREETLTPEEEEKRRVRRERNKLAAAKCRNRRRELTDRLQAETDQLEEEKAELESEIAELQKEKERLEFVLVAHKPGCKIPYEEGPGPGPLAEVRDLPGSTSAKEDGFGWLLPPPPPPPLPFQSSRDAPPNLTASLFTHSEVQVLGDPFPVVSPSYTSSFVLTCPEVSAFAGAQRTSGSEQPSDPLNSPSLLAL
CDK5 inh: CDK5/p35 (human) kinase inhibition; Recombinant CDK5/p35, ADP-Glo luminescence, 60 min; inhibition, % at 10 µM; 0.01% of 330,000 active;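 active means highest replicate inhibition of at least 50% and at least 75% of replicates reaching 50%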
CAL PDZ FP-2: blocks peptide binding to human CAL PDZ domain | Q9HD26 | inhibition, % at 20 µM | 0.02% of 330,000 active | AID 504414 | purified CAL PDZ, TMR-peptide fluorescence polarization, 1 h;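 active means highest replicate inhibition of at least 40%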
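Material: tagged CAL PDZ domain; buffer or medium: 25 mM sodium phosphate pH 7.4, 150 mM NaCl, TCEP, IgG, Thesit; compound dosing: single point, 20 µM; schedule: 1 h incubation at room temperature before polarization reading; measured by: FP readout, S and P plane fluorescence; read-out basis: percent inhibition from loss of millipolarization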
Statin myotox sup: protects C2C12 myotubes from simvastatin toxicity; ATP luminescence, 48 h; scaled: DMSO 0, geranylgeraniol control 100; AID 602340; 0.78% of 330,000 active; rescue of ATP level, % at 7.49 µM;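 active means mean ATP rescue above about 67%, or every replicate alone reaching that limit, limit read from the data, passing the limit was not always enough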;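 further: myotubes were challenged with 10 µM simvastatin during compound exposure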
Of the large screens only hits and unclear results are named; the others gave an inactive call.

CCOC(=O)c1c(C)[nH]c(C(=O)OCC(=O)Nc2ccc(OC)c(Cl)c2)c1C	dFosB act 140 (no result: S100A4 inh HTS)
N#CCCN(Cc1ccccc1)S(=O)(=O)c1cccs1	CAL PDZ FP-1 61.5 (no result: CAL PDZ FP-2)
N=C1/C(=C\c2ccc(-c3ccc(C(=O)O)cc3)o2)C(=O)N=C2SC=C(c3ccccc3)N12	CAL PDZ FP-1 78.3
O=C(OCn1nnc2ccccc2c1=O)C1=COCCO1	none (no result: S100A4 inh HTS, Statin myotox sup)
COc1cc(/C=C2\SC(=S)N(CC(=O)Nc3cccnc3)C2=O)cc(OC)c1OC	none
C#CCOCCOCCOCCNc1nc(N2CCN(C(=O)[C@H]([C@@H](C)CC)n3cc([C@@H](N)CC(C)C)nn3)CC2)nc(N2CCN(C(=O)[C@H](CCCCN)n3cc([C@@H](N)CO)nn3)CC2)n1	none (no result: S100A4 inh HTS)
COc1cccc(CN2CC(C(=O)NCCCc3ccc(C)cc3)CCC2=O)c1 (stereo unspecified)	CAL PDZ FP-1 100
CC(C)C[C@H](CO)Nc1nc(Nc2cccc(Cl)c2)c2ncn(C(C)C)c2n1	none
Cc1ccc(NC(=S)NC(=O)C2CC2)cc1Cl	CAL PDZ FP-1 51.8
COc1ccc(N(CC(=O)NCCc2ccc(OC)c(OC)c2)S(=O)(=O)c2c(C)noc2C)cc1	CAL PDZ FP-1 73
CCCC(=O)NC(=S)Nc1cccc(C(C)=O)c1	Statin myotox sup 114 (no result: S100A4 inh HTS)
O=C(c1ccc(F)cc1)N1CC(=O)N2[C@H](CO)[C@H](c3ccc(C#CC4CCCC4)cc3)[C@@H]2C1	none (no result: CAL PDZ FP-1, dFosB act, CDK5 inh, CAL PDZ FP-2, Statin myotox sup)
COc1ccc(C2C(C#N)=C(N)Oc3cc(C)n(CCN4CCOCC4)c(=O)c32)cc1OC (stereo unspecified)	none (no result: S100A4 inh HTS)
CN1CCN(C(=O)/C=C/c2ccc(Cl)c(Cl)c2)CC1	none (no result: Statin myotox sup)
Nc1nonc1-n1nnc(C(=O)N/N=C/c2ccc(OCc3ccc(F)cc3)cc2)c1COc1ccccc1	dFosB act inconclusive
CSc1nc(N)nc2c1ncn2CC(=O)NCc1ccc2c(c1)OCO2	dFosB act 20
C[C@H]1CN([C@@H](C)CO)C(=O)CCCn2cc(nn2)CO[C@@H]1CN(C)C(=O)NC1CCCCC1	none (no result: CAL PDZ FP-1, dFosB act, CDK5 inh, CAL PDZ FP-2)
Cc1ccc2c(c1)N(C)/C(=C/c1cccc[n+]1C)S2	dFosB act 18
COCCCn1c(=O)c2sccc2n2c(CCCC(=O)NCc3cccc(OC)c3)nnc12	CAL PDZ FP-1 47
CCCCCNC(=O)C1CC=CCC1C(=O)O (stereo unspecified)	Statin myotox sup 125 (no result: S100A4 inh HTS, CAL PDZ FP-2)
CC(=O)C[C@@H](O)CC(=O)[C@@H]1OC(=O)CCCCC/C=C/Cc2ccccc21	Statin myotox sup 92
Cc1cc(OCC(=O)Nc2ccc(N3CCCC3)cc2)cc(C)c1Cl	dFosB act 65 (no result: S100A4 inh HTS)
Cn1c(SCc2nc(-c3ccc(Cl)cc3)no2)nnc1-c1cccs1	Statin myotox sup 84
Cc1cc(C)n2cc(CSc3nc4cc(Cl)ccc4o3)nc2n1	none (no result: S100A4 inh HTS)
CN1C(=O)c2cc(NC(=O)c3ccccc3Cl)ccc2OC[C@@H]2O[C@@H](CC(=O)NCC(F)(F)F)CC[C@H]21	S100A4 inh HTS 127 (no result: CAL PDZ FP-1, dFosB act, CDK5 inh, CAL PDZ FP-2)
C=CCn1c(SCc2ccccc2)nnc1-c1cccnc1	none (no result: S100A4 inh HTS, CAL PDZ FP-1)
CN(c1ccc(OCC(=O)N2CCC(C(N)=O)CC2)cc1)S(=O)(=O)c1cccs1	CAL PDZ FP-1 62.0 (no result: S100A4 inh HTS)
CC(=O)N1c2ccc(S(=O)(=O)N3CCC(C(=O)Nc4ncccc4C)CC3)cc2CC1C (stereo unspecified)	S100A4 inh HTS 86
O=C(Nc1ccccc1C(=O)O)c1cccc(N2C(=O)c3ccccc3C2=O)c1	CAL PDZ FP-1 51
CC(C)(C)NC(=O)/C(=C\c1ccccc1F)NC(=O)c1ccc([N+](=O)[O-])cc1	CAL PDZ FP-1 70 (no result: Statin myotox sup)
C[C@H](CO)N1C[C@H](C)[C@@H](CN(C)Cc2ccc(Cl)c(Cl)c2)Oc2ccc(NC(=O)Cc3ccccc3)cc2CC1=O	Statin myotox sup 86 (no result: CAL PDZ FP-1, dFosB act, CDK5 inh, CAL PDZ FP-2)
CCCNC(=O)Nc1ccc2c(c1)C(=O)N(C)C[C@@H](OC)[C@@H](C)CN[C@@H](C)CO2	S100A4 inh HTS 111 (no result: CAL PDZ FP-1, dFosB act, CDK5 inh, CAL PDZ FP-2)
CC(=O)c1ccc(NC(=O)Cn2cnc(S(=O)(=O)N3CCCCC3)c2)cc1	none
Cc1cccc(N(CC(=O)NCc2ccc3c(c2)OCO3)C(=O)CCC(=O)Nc2ccccn2)c1C	CAL PDZ FP-1 92 (no result: S100A4 inh HTS)
Cn1nc(C(=O)Nc2nc(-c3ccccn3)cs2)c2ccccc2c1=O	CAL PDZ FP-1 85
Cc1ccc(NS(=O)(=O)c2ccc(N3CCN(c4ccc(O)cc4)CC3)c([N+](=O)[O-])c2)c(C)c1	none (no result: Statin myotox sup)
CCCNC(=O)Nc1ccc2c(c1)OC[C@@H](C)NC[C@@H](C)[C@@H](OC)CN(C)C2=O	none (no result: CAL PDZ FP-1, dFosB act, CDK5 inh, CAL PDZ FP-2)
CN1/C(=C\C=C(C#N)C#N)C(C)(C)c2ccccc21	S100A4 inh HTS 160, dFosB act 113
Cc1ccc(C(=O)Nc2nc(-c3ccccn3)cs2)o1	none (no result: Statin myotox sup)
COc1cc(NC(=O)c2cccc(Cl)c2)c(OC)cc1NC(=O)CN1CCOCC1	none (no result: S100A4 inh HTS)
COc1ccc(C)cc1S(=O)(=O)N1CCCC(C(=O)NC2CC2)C1 (stereo unspecified)	CAL PDZ FP-1 36
O=C(COc1ccc(/C=N/NC(=O)c2ccncc2)cc1)Nc1cccc([N+](=O)[O-])c1	none
COc1cccc2c1C1(O)C2CCCCCCCCCC12OCCCO2 (stereo unspecified)	none (no result: Statin myotox sup)
CC[C@H]1CN2CCc3cc(OC)c(OC)cc3C2C[C@@H]1C[C@H]1NCCc2cc(OC)c(OC)cc21 (stereo partly specified)	Statin myotox sup 81
COc1ccc(C(=O)COC(=O)COc2cc(C)cc(C)c2)cc1	none (no result: Statin myotox sup)
c1ccc(C2Nc3cccc4cccc(c34)N2)cc1	none
CN(C)CCCn1c2c3ccccc3ccc2c2oc(=O)c3ccccc3c21	dFosB act 73 (no result: Statin myotox sup)
O=S(=O)(/N=C(/Sc1ccccc1)c1ccccc1)c1ccccc1	none (no result: S100A4 inh HTS)
COc1cc(C)c(S(=O)(=O)n2ccc(C)n2)cc1C	Statin myotox sup 113 (no result: S100A4 inh HTS)
O=C(CC1CCCC1)N[C@H](C(=O)N1CCC[C@H]1C(=O)NCc1ccccc1)c1ccccc1	none (no result: CAL PDZ FP-1, dFosB act, CDK5 inh, CAL PDZ FP-2, Statin myotox sup)
O=C(CCCc1c[nH]c2ccccc12)NCc1ccccc1F	none
CC(=O)NC1C(=O)N(CCN2CCOCC2)c2ccc(C)cc21 (stereo unspecified)	CAL PDZ FP-1 64 (no result: S100A4 inh HTS, Statin myotox sup)
Cn1cc(/C=C/C(=O)c2ccccc2)c2ccccc21	none (no result: CAL PDZ FP-1)
Cc1c(C#N)c2ccccc2n1CC(=O)NC(C)c1ccccc1 (stereo unspecified)	none (no result: S100A4 inh HTS, Statin myotox sup)
COc1cc(NS(=O)(=O)c2ccc(NC(=S)NC(=O)/C=C/c3ccc(OC)c(OC)c3)cc2)ncn1	none
CN(CC(=O)Nc1ccc(F)c(F)c1F)C(=O)C1(c2ccccc2)CC1	none (no result: CAL PDZ FP-1, dFosB act, CDK5 inh, CAL PDZ FP-2)
CCOC(=O)c1c(C)[nH]c(C)c1S(=O)(=O)N(C)CC(=O)Nc1cccc(F)c1	CAL PDZ FP-1 34
CC(=O)N1c2ccc(S(=O)(=O)N3CCC(C(=O)NC4CCCCC4)CC3)cc2CC1C (stereo unspecified)	CAL PDZ FP-1 64

High-throughput results: PubChem BioAssay, Broad Institute
